Series [1] addresses Nuclear receptor subfamily 1 group I member 3 (Mus musculus, UniProt O35627, N175A). Put plainly: Decrease in mouse CAR N175A mutant activation expressed in HEK293 cells at 10 uM by mammalian one-hybrid assay. The class given is cell-based. To be noted: read-out: Activity. In a few lines: (§1)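 GAL4-DBD fused to mouse CAR LBD (residues 118-358), wild-type or point mutant, cotransfected with UASx4-tk-luc reporter and pCMVβ into HEK293 cells. Cells were exposed to final 1 µM, 2 µM or 10 µM test chemical, or 0.1% v/v DMSO, for 24 h after transfection. Luciferase was normalized to β-galactosidase and set against empty GAL4 vector (=1.0). Mean ± standard deviation, three independent experiments.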

In series [2] the target is Nuclear receptor subfamily 1 group I member 3 (Mus musculus, UniProt O35627, F171A). As to the kind of experiment: Enhancement of nuclear co-repressor receptor binding to mouse CAR F171A mutant […] at 10 uM by yeast two-hybrid assay. The series is classed as cell-based. In a few lines: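 Yeast two-hybrid assay. Yeast co-expressing wild-type or mutant mouse CAR LBD and the NCoR partner were selected on SD plates lacking leucine and tryptophan. Pooled, amplified colonies were treated with DMSO or test chemical for 3.5 h. β-galactosidase activity was normalized to cell density and referenced to the 10 µM androstenol interaction (=100). Mean ± standard deviation of two determinations, each in triplicate.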
Nuclear receptor subfamily 1 group I member 3 (Mus musculus, UniProt O35627, F171A), sequence (O35627 whole entry F171A, the tested form may be a part): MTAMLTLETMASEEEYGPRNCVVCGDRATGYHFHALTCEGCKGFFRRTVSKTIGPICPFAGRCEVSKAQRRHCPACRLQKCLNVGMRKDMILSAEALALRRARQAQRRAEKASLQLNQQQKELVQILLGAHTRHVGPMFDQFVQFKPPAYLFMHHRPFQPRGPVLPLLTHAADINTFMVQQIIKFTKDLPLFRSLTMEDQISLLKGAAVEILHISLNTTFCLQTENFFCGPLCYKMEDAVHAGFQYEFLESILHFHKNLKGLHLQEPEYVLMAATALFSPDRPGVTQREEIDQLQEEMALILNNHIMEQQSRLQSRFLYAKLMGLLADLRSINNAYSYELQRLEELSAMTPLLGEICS

Series [3] concerns the target T1, Nuclear receptor subfamily 1 group I member 3 (Mus musculus, UniProt O35627, L212A). Put plainly: Effect on steroid receptor co-activator 1 binding to mouse CAR L212A mutant […] at 10 uM by yeast two-hybrid assay. The series is classed as cell-based. Particulars: read-out: Activity. A digest of the protocol:
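Yeast two-hybrid assay. Yeast co-expressing wild-type or mutant mouse CAR LBD and the SRC-1 partner were selected on SD plates lacking leucine and tryptophan. Random colonies were pooled and amplified, then treated with DMSO or test chemical for 3.5 h. β-galactosidase activity was normalized to cell density and set relative to wild-type mCAR + SRC-1 with DMSO (=100). Mean ± standard deviation of two determinations, each in triplicate.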

Series [4] has as its target Nuclear receptor subfamily 1 group I member 3 (Mus musculus, UniProt O35627, I252L). Put plainly: Enhancement of steroid receptor coactivator 1 binding to mouse CAR I252L mutant […] at 10 uM by yeast two-hybrid assay. The series is classed as cell-based. A digest of the protocol:
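Yeast two-hybrid: yeast expressing wild-type or mutant mouse CAR LBD plus SRC-1 or NCoR, selected on SD medium lacking Leu and Trp. Pooled colonies treated with DMSO or test chemical for 3.5 h. β-Galactosidase normalized to cell density. SRC-1 reference: wild-type + DMSO = 100. NCoR reference: 10 µM androstenol = 100. Mean ± SD, two independent determinations, each in triplicate.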

For series [5], the target named is Nuclear receptor subfamily 1 group I member 3 (Mus musculus, UniProt O35627, L253F). As to the kind of experiment: Effect on nuclear co-repressor receptor binding to mouse CAR L253F mutant […] at 10 uM by yeast two-hybrid assay. The class given is cell-based. Particulars: read-out: Activity. A digest of the protocol: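 Yeast expressing wild-type or mutant mouse CAR LBD plus NCoR, selected on SD plates lacking leucine and tryptophan. Pooled colonies treated with DMSO or compound for 3.5 h. β-Galactosidase activity normalized to cell density. Reference is 10 µM androstenol (=100). Mean ± SD of two independent determinations, each in triplicate.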
Nuclear receptor subfamily 1 group I member 3 (Mus musculus, UniProt O35627, L253F), sequence (O35627 whole entry L253F, the tested form may be a part): as the sequence (O35627 whole entry F171A, the tested form may be a part) above, with A171F, L253F counted along it

In series [6] the target is T2, Nuclear receptor subfamily 1 group I member 3 (Mus musculus, UniProt O35627, Y336A). As to the kind of experiment: Decrease in steroid receptor coactivator 1 binding to mouse CAR Y336A mutant […] at 10 uM by yeast two-hybrid assay. The series is classed as cell-based. Particulars: read-out: Activity. In a few lines:
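Yeast expressing wild-type or mutant mouse CAR LBD plus SRC-1, selected on SD plates lacking leucine and tryptophan. Pooled colonies treated with DMSO or compound for 3.5 h. β-Galactosidase activity normalized to cell density. Reference is wild-type CAR + SRC-1 with DMSO (=100). Mean ± SD of two independent determinations, each in triplicate.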

The target of series [7] is Nuclear receptor subfamily 1 group I member 3 (Mus musculus, UniProt O35627, H213A). Particulars: HEK293, mouse, read-out: Activity.
Nuclear receptor subfamily 1 group I member 3 (Mus musculus, UniProt O35627, H213A), sequence (O35627 whole entry H213A): as the sequence (O35627 whole entry F171A, the tested form may be a part) above, with A171F, H213A counted along it
Series [8] deals with T3, Nuclear receptor subfamily 1 group I member 3 (Mus musculus, UniProt O35627, T350M). Particulars: HEK293, mouse, read-out: Activity.
T3 sequence (O35627 whole entry T350M): as the sequence (O35627 whole entry F171A, the tested form may be a part) above, with A171F, T350M counted along it
Series [9] deals with Nuclear receptor subfamily 1 group I member 3 (Mus musculus, UniProt O35627, F171L). To be noted: HEK293, mouse.
Nuclear receptor subfamily 1 group I member 3 (Mus musculus, UniProt O35627, F171L), sequence (O35627 whole entry F171L): as the sequence (O35627 whole entry F171A, the tested form may be a part) above, with A171L counted along it
The target of series [10] is T2, Nuclear receptor subfamily 1 group I member 3. To be noted: HEK293, mouse, read-out: Activity.
Series [11] has as its target T3, Nuclear receptor subfamily 1 group I member 3. To be noted: HEK293, mouse, read-out: Activity. The source holds these as a separate data set.
Series [12] addresses T1, Nuclear receptor subfamily 1 group I member 3. Put plainly: Decrease in nuclear co-repressor receptor binding to mouse CAR L212A mutant […] at 10 uM by yeast two-hybrid assay. Set-up: scale not given: the % may be the effect or the level left. The class given is cell-based.
Series [13] shares this target. Put plainly: Enhancement of steroid receptor co-activator 1 binding to mouse CAR L212A mutant […] at 10 uM by yeast two-hybrid assay. The series is classed as cell-based.
Series [14] addresses T4, mouse CAR (NR1I3), wild type (Mus musculus, UniProt O35627).
T4 sequence (O35627 whole entry): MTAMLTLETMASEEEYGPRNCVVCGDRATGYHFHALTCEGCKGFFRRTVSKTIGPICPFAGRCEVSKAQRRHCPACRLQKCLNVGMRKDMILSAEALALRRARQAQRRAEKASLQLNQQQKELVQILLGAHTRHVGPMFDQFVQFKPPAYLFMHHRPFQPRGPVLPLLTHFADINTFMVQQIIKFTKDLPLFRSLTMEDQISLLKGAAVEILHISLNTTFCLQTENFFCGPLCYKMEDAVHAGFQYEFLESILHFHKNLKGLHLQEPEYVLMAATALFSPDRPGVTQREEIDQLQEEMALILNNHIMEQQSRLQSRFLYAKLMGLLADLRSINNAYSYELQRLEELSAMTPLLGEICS
Put plainly: Activation of wild type mouse CAR expressed in HEK293 cells at 10 uM by mammalian one-hybrid assay. The series is classed as cell-based. To be noted: HEK293 cells expressing wild type mouse CAR, read-out: FC. In a few lines: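 GAL4 DBD fused to mouse CAR LBD (residues 118-358), wild type or point mutant, cotransfected with UASx4-tk-luc reporter and pCMVβ into HEK293 cells. Cells cultured with DMSO (0.1% v/v) or compound (final 1, 2 or 10 µM). Lysed 24 h post-transfection. Luciferase normalized to β-galactosidase, expressed relative to empty GAL4 vector (=1.0). Mean ± SD, three independent experiments.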

The target of series [15] is Nuclear receptor subfamily 1 group I member 3 (Mus musculus, UniProt O35627, T350A). Particulars: HEK293, mouse, read-out: Activity.
Nuclear receptor subfamily 1 group I member 3 (Mus musculus, UniProt O35627, T350A), sequence (O35627 whole entry T350A): as the sequence (O35627 whole entry F171A, the tested form may be a part) above, with A171F, T350A counted along it
Series [16] has as its target T5, Nuclear receptor subfamily 1 group I member 3 (Mus musculus, UniProt O35627).
T5 sequence (O35627 whole entry): T4 sequence (O35627 whole entry)
Put plainly: Activation of wild type mouse CAR expressed in HEK293 cells at 2 uM by mammalian one-hybrid assay. To be noted: hek293, 2 µM. The class given is cell-based. In a few lines:
as §1

T1 sequence (O35627 whole entry L212A, the tested form may be a part): as the sequence (O35627 whole entry F171A, the tested form may be a part) above, with A171F, L212A counted along it
Nuclear receptor subfamily 1 group I member 3 (Mus musculus, UniProt O35627, I252L), sequence (O35627 whole entry I252L, the tested form may be a part): as the sequence (O35627 whole entry F171A, the tested form may be a part) above, with A171F, I252L counted along it
T2 sequence (O35627 whole entry Y336A, the tested form may be a part): as the sequence (O35627 whole entry F171A, the tested form may be a part) above, with A171F, Y336A counted along it
Nuclear receptor subfamily 1 group I member 3 (Mus musculus, UniProt O35627, N175A), sequence (O35627 whole entry N175A, the tested form may be a part): as the sequence (O35627 whole entry F171A, the tested form may be a part) above, with A171F, N175A counted along it

With `COc1ccc(C(=O)CCCc2ccccc2)cc1`, the inhibition at 10 µM in series [1] was less than 50%; in [6], not below 50%; in series [7], 50%; in [8], 50%; in series [10] it was not below 50%; in series [11], not below 50%. The Activity entry in series [2] and in series [4] was “>= 50%” each time. Also, the activity at 10 µM in [3], in series [5] and in [9] was less than 50% each time.
Consider `COc1ccccc1CC(CC(=O)Cc1ccccc1)OC` (stereo not drawn), for which the inhibition at 10 µM in [1] is 50%; in [7], 50%; in [15], 50%; in series [8] it was less than 50%; in series [10] it was not below 50%; in series [11], not below 50%. The Activity entry is reported as “>= 50%” in series [12], more than 150% in series [13] and more than 50% in [4]. Further, in [14], the fold induction at 10 µM came to 2.
With `Clc1cnc(Oc2ccc(Oc3ncc(Cl)cc3Cl)cc2)c(Cl)c1`, the fold induction at 10 µM in series [14] is 2.
As for `C[C@]12CC[C@@H](O)C[C@@H]1CC[C@@H]1[C@@H]2CC[C@]2(C)C=CC[C@@H]12` [ANDROSTENOL], the Activity result in series [12] is listed as “>= 50%”. Besides, the activity at 10 µM in [3] and in [9] was less than 50% throughout. Besides, the inhibition at 10 µM in [10] and in series [11] was not below 50% throughout.
`Clc1ccccc1C(c1ccccc1)(c1ccccc1)n1ccnc1` [CLOTRIMAZOLE]: the Activity in [16] is 40%.
Turning to `COc1ccc(C(c2ccc(OC)cc2)C(Cl)(Cl)Cl)cc1` [METHOXYCHLOR], the Activity entry in [2] is “>= 50%”; in series [12] it was “>= 50%”; in [13], “>= 50%”; in [4] it was “>= 50%”; in series [16], 40%. Further, the activity at 10 µM in series [5] was less than 50%. Also, the inhibition at 10 µM in series [6] is not below 50%; in [15], 50%; in series [10], not below 50%; in series [11], not below 50%.

For the origin of these results see ChEMBL document CHEMBL1152300, “Ligand specificity of constitutive androstane receptor as probed by induced-fit docking and mutagenesis” (J Med Chem, 2008).
